In the EternaBench riboswitch data:

System: MS2 coat protein
Assay: apparent Kd, MS2 coat protein; higher = weaker binding; RNA-MaP array; FMN 200 µM where present
Outline: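 The apparent Kd is the median of filtered binding-curve fits, one per cluster, to green signal normalised to red-channel RNA signal and control-cluster median Fmax. The clusters were on Illumina sequencing chips, and stalled E. coli RNA polymerase had transcribed the designs on them. Titration used SNAP-549-labelled MS2 coat protein from 0.7 or 1.5 nM, doubling to 3 µM, without and then with constant ligand, in 100 mM Tris-HCl pH 7.5, 80 mM KCl, 4 mM MgCl2, BSA, DTT, yeast tRNA and Tween-20.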

[1] = designed as: ON switch for flavin mononucleotide, no ligand
[2] = ligand present: flavin mononucleotide, designed as: ON switch for flavin mononucleotide
[3] = designed as: OFF switch for flavin mononucleotide, no ligand
[4] = ligand present: flavin mononucleotide, designed as: OFF switch for flavin mononucleotide

Sequence	apparent Kd [1] [nM]	apparent Kd [2] [nM]	apparent Kd [3] [nM]	apparent Kd [4] [nM]
AUGGCUAAUGAGAAGGUGUAUAUAAAUUAUAUACAAGGAUAUCGGUCAAGCAUGAAAACAUGAGGAUCACCCAUGUAAAGCCAU	9.37	7.57	–	–
GUUAUGUUAGGAUAUGCUUAUGGUGGAUAAUCAGAUAUGAUGCAGAAGGGACAUGAGGAUCACCCAUGUACUGU	–	–	21	23.8
UGGUACUAGGGAGGAUAUGGGAAGAUACAUGAGGAUCACCCAUGUUUAAGAAUGCCGAGAUGCAACUAGAAGGCCCUAGUACCU	371	21.9	–	–
AGAUAGUGGUGAGGAUAUCAGAAUAGAAAGAAAUGAGAAGGCACACAUGAGGAUCACCCAUGUGAGUUCUUGAGAUUACAUGGU	–	–	18.4	34.2
AUCAGAUCGUCAGGAUAUACGUCACUGCGUCAGCAGUGUGGUAAGAUCACAUGAGGAUCACCCAUGUAGAAGGGACGAGCUGAU	–	–	13.9	296
GAGUGUGAAUAAGGAUAUAUGAGAGAGUGAGUAAUAGAAGGUAUACAAACAUGAGACAUGAGGAUCACCCAUGUAUCACCCAUG	20.8	16.1	–	–
AAACCACAUGAGGAUCACCCAUGUAAAAAUAUGGGAGGAUAUCGGAAUAAAAUAAAGAAACGAGAAGGCCUAAAAA	153	35.9	–	–
AUGCUUUAUGUAGGAUAUACAUACGGUACGUAUGUAGAAGGACAUGAGGAUCACCCAUGUAAAUUAUUAUUAAAUAUCAUACAU	–	–	8.56	12.3
CCUGUGUGAGGAUAUGGUGUUGGCCACAAGGAAUAGCUCCUCCAGAAGGCACAUGAGGAUCACCCAUGUCGUGG	–	–	17.6	80.3
AAUCUUUUUAUGGGAUUACAAUAUGAGGAUAUCAUUCAUUUAUACAUGAGGAUCACCCAUGUUACUGAGAAGGCAUAUAUAAUA	–	11	–	–
GCGGUACAUGAGGAUCACCCAUGUCAGGAUAUCCGCUGUUUGUCGAUUGGCAGGCGGUGGAGAAGGGACCUCGC	–	–	97.5	98.5
GGUUGACAAAGUCAACCAUUACGAACAUGAGGAUCACCCAUGUAGGAUAUGCUACUCAAAGAGUAGCAGAAGGACAUGUGUCUU	–	–	30.1	147
AACAUACUAUACAUGAGGAUCACCCAUGUUUGGGCACUGUACAGAAGGCACGGGCAAAUGCGAGGUGAGGAUAUGUAGUUAGUG	64.8	18.8	–	–
CAUUAAUUGAUUAUUGUAUUUAUACAGGAUAUGUAACAUGAGGAUCACCCAUGUAUACAUGGGAAACAGAAGGGUAUUUAAAGA	–	–	34.7	25.3
GCCCGGCCCGGGCCCACGGCAUCACAGGAUAUGCCGAUCACAUGAGGAUCACCCAUGUCAACUCCGCAGAAGGGUGAUAUCGUG	322	33.2	–	–
AGUGACGGUACAGGAUAUGCUGGACUUUGUCCAGCAGAAGGGUAUUAACAUGAGGAUCACCCAUGUUCCGUCACCAAAUUUAAU	41	7.4	–	–
UCAGAGGCUGACAUGAGGAUCACCCAUGUUAGAUUGUUAUGUCAGGAUAUUAUCUGGCAACCAGAUGAGAAGGGACCCUCUGUG	22	7.67	–	–
UAAUCUCAGAUAGGAUAUAUAGGAUAACUUAAGACCUAACAUGAGGAUCACCCAUGUGAUUAUUCGUAGAAGGAUCAUUGAACA	259	263	–	–
AAACUGCAUGUGAGGAUAUGCACCGACUAAACCGGGCAGAAGGCACAUGAGGAUCACCCAUGUCAUCCUAUUGC	–	–	8.62	18.1
GGGUAACAUGAGGAUCACCCAUGUGAGGAUAUCCUAGGGAUGGAAGCUCGGCCAACCAGGAGAAGGUACUAAAG	–	–	73.9	131
AUACCUUAUGAGAAGGCGAUCAUGAAACAUGAUCGAGGAUAUCAUGUAAACAUGAGGAUCACCCAUGUAUGGGUAUUAUGGUAC	28.4	9.72	–	–
GCAUACAUUCGAGGAUAUCGGUGAACAAAUUAACGAGAAGGCGAUAGAAUGUCUCAUCUUAUGAACAUGAGGAUCACCCAUGUA	30	26.2	–	–
UAAGCGAUACAGAAGGGAAACAUGAGGAUCAGCCGCGACAUGAGGAUCACCCAUGUUUACUUAUUUCAGGAUAUGUACAGUAGC	612	272	–	–
UGGUACAUGAGGAUCACCCAUGUAAGAGCCCUCAUGCGAUGUAGAAGGAUAAUGGGAGUACUGCUAUAGGAUAUACAUGAGUUU	–	–	145	147
UUUCUUGGGCAAGGAUAUCCUGUGCGGUUACGGCUCGUGUCUGUCACAUGAGGAUCACCCAUGUGGGAGAAGGUGCCUGCGGUC	–	–	6.09	6.78
UUAGGACGAAACAUGAGGAUCACCCAUGUGUUAUAAUUAAUAUAGGAUAUGUUUAUACUUUUUGGGCAGAAGGAUGAUAAUGCU	19.7	15.4	–	–
GAAAUUACAUGAGGAUCACCCAUGUAGGAUAUCGCUAUUGUAAUCAUGUUACAUGAUUACAAUAGCGAGAAGGACGUGAGAAAG	–	–	22.9	25.6
AAAUAGCGAGGAUAUACAUGAGGAUCACCCAUGUGGACUGAUGUCGCGUGAUUCAGUGGUAGAAGGUGCUCAAA	–	–	45.4	76.3

Sequence	apparent Kd [1] [nM]	apparent Kd [2] [nM]	apparent Kd [3] [nM]	apparent Kd [4] [nM]
UGAUCUUUUGUUAGGAUAUGCUGGGUUUUUUCUCAGCAGAAGGGACAUGAGGAUCACCCAUGUUCUCUCUUUUU	–	–	9.49	11.6
GCGCCAUCGUGAGAUGGCGUAUAUACAUGAGGAUCACCCAUGUAGGAUAUCGAUUGCUUUGCAGUCGAGAAGGGCAUGUAAUUU	–	–	33.5	43.9
ACACAUGAGGAUCACCCAUGUAGCUGGCAUCUGCGCCAGCCACAGGAUAUACGGCAACACAAACCGUAGAAGGGUGAUAAACAC	59.5	35.5	–	–
UGGUACAUCGGAGGAUAUCAUGUAAAUACAUGAGGAUCACCCAUGUCGUACGAGAGUACGGAGAUUGAGAAGGCCGAUGUACCU	25.7	15	–	–
UUGUACCGGUGAGGAUAUUUUUGAUAGAACUUUAUGAUAUACAUGAGGAUCACCCAUGUUACUUUAAAGAAGGCAUCGGAUUAU	–	–	19.4	15.3
GAUCUGUGGCUUUCGCUUUGUUCACAUGAGGAUCACCCAUGUAGAAGGUAGCGGUUGAAAUUCGCUGAGGAUAUACAUAGGUGC	–	–	24.4	52.7
AAAAUAAGGCGAGGAUAUCGACAGCAUGUGUGACGAGAAGGCGCGAUAGGUGGGUUCCUUGACAUGAGGAUCACCCAUGUAGAA	–	–	65.7	114
CCACUGAUACCUUGGCCGCUACAUGAGGAUCACCCAUGUCGUGAGGAUAUCCCACCAUACUGUUAGGAGAAGGCGCGUAUGGGC	–	–	11	17.2
AUACUCAUGUAAGGAUAUGCAGCCGAAACGGCUGCAGAAGGUACUAUAAUACAUGAGGAUCACCCAUGUCAAAAUAAACUAGUU	155	36.5	–	–
AUAUAUAUAAGGAAGGAUAUCUUAGAAAAAACAUGAGGAUCACCCAUGUAAAUAAAGAAUAAAUGGGAGAAGGUCCAUAUAUAUA	30.1	16.3	–	–
UGGUACUAGCGAGGAUAUGGGAAGAUACAUGAGGAUCACCCAUGUUUAAGAAUGCCGAGAGGCAACUAGAAGGCCCUAGUACCU	456	69.4	–	–
GUCUGAUUGUAGAAGGUACUUAAUACUCAUGUAACAUGAGGAUCACCCAUGUAUCAACAAUAUUGUAAGGAUAUACAUAUCUCA	478	258	–	–
GGAGAUACAUGAGGAUCACCCAUGUAGGAUAUCUAGUAUAUAUAUGGCGAAAGCCAUAUAUAUAUAGAGAAGGGCGUACACACC	–	–	9	7.91
GUCAGCUCGUGAGGAUAUACAUGUGCUGGAAACAGCACUAUUGAGUUCACAUGAGGAUCACCCAUGUAGAAGGCACGAGCUGAU	–	–	15.8	28
AUACAUGAGGAUCACCCAUGUUACUGGGUCUUAAUAGAUCGUAGAAGGAUGUUAUUAUUAAUUUCAUAGGAUAUACUAUUUAGU	–	–	48.3	32.9
UGCAGACGAGGAUAUAGAUUUAAGUACAUGAGGAUCACCCAUGUGCAUAUGUAUUUAGAUUUAGAAGGCGUCUGCU	–	–	415	383
AUCUAAGAAUUAAUUGUGACAGUGAGAAGGCUAUAGUUUGUGACCGACAUGAGGAUCACCCAUGUAGAGGAUAUCACUAGCUAC	–	–	39.9	253
GCCUUACAUGAGGAUCACCCAUGUGAGGAUAUUAACAGCUGCACUACUGAAGCGGCUGUAAGAAGGCACGUGGU	–	–	30.5	37.8
CCGGAAGUACAGGAUAUCGUAACGGAAACGUUACGAGAAGGGUAUACAUGAGGAUCACCCAUGUGUCCUACCGG	–	–	28.3	26.6
CGCUAUGACAUAGGAUAUUGGUACAUGAGGAUCACCCAUGUCAACCAUGAAGCUCGAUUUGUUGACAAGAAGGAUGUGGUAGCG	6.65	7.63	–	–
UAACAGACGCCUUACAUGAGGAUCACCCAUGUGGCCUUAACCAGAAGGCCCGGAAGAUGACUCAGGGAGGAUAUGGUUUAACAG	349	57.3	–	–
UGGCUACAUGAGGAUCACCCAUGUCAGGAUAUGCCGUUGGAUUGACAUCGUCGUACGGGUAGAAGGGACUGCGU	–	–	59.8	58.3
GCAACGCCUGACAUGAGGAUCACCCAUGUUAGAUUGUUAUGUCAGGAUAUAGUCUAGAAACUAGACUAGAAGGGAUGUGUUGCU	703	131	–	–
UGCGAUGCAGUUGGCCCUGGGCGAGAGGAUAUGGGCAGCGGGACAUGAGGAUCACCCAUGUUCUCUCAGAAGGCUCGAGCAGGC	256	91.6	–	–
AAAAGACAUGAGGAUCACCCAUGUGAAAACGUAGGAGGAUAUGUAUGGAAACCAUACUGUACAGAAGGCCUUUGUC	28.1	29.7	–	–
ACGAGCAAGAUUAUUAUGAAUAAACAUGAGGAUCACCCAUGUAAGGAUAUGCAGUGGAAUACACUGCAGAAGGUACAUAGCUCG	–	–	11.3	44.2
ACAUGUACAGGAUAUACAUGGAUGAUACACGUAUUUCCACUACAUGAGGAUCACCCAUGUAGAAGGGUACAUGA	–	–	39.7	18.4
